Values after ≈ are worked out from the molar mass of the structure shown.
How the values were obtained:
[1] = tested on: Enterobacter cloacae; experiment: In vitro for antibacterial activity against Enterobacter cloacae P99; type: functional
[2] = tested on: Escherichia coli; experiment: In vitro for antibacterial activity against Escherichia coli 1346 (Ec(A)); type: functional
[3] = tested on: Staphylococcus aureus; experiment: In vitro for antibacterial activity against Staphylococcus aureus 887; type: functional
[4] = tested on: Pseudomonas aeruginosa; experiment: In vitro for antibacterial activity against Pseudomonas aeruginosa 799/61; type: functional
[5] = tested on: Escherichia coli; experiment: In vitro for antibacterial activity against Escherichia coli B (Ec(B)); type: functional
[6] = tested on: Bacillus subtilis; experiment: In vitro for antibacterial activity against Bacillus subtilis ATCC 585369; type: functional
[7] = tested on: Micrococcus luteus; experiment: In vitro for antibacterial activity against Micrococcus luteus ATCC 8340; type: functional
[8] = tested on: Escherichia coli; experiment: In vitro for antibacterial activity against Escherichia coli 1527E (Ec(C)); type: functional
[9] = tested on: Klebsiella oxytoca; experiment: In vitro for antibacterial activity against Klebsiella oxytoca 1082E; type: functional
[10] = molecular target: DNA gyrase (Escherichia coli) (UniProt P0AES6+P0AES4); experiment: Inhibitory activity against Escherichia coli DNA gyrase (represented as MNEC); type: protein-complex assay
Outline: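 Supercoiling assay. Gyrase subunits mixed equimolar and reconstituted to A2B2 for 30 min at 25 °C. Compound 0.1–100 µg/mL, 37 °C, 30 min. Read on 0.8% agarose gel; MNEC = highest concentration leaving all DNA fully supercoiled.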

[11] = tested on: Staphylococcus haemolyticus; experiment: In vitro for antibacterial activity against Staphylococcus haemolyticus 75 (quinolone-resistant); type: functional

Row | SMILES | MIC [1] [µg/mL] | MIC [2] [µg/mL] | MIC [3] [µg/mL] | MIC [4] [µg/mL] | MIC [5] [µg/mL] | MIC [6] [µg/mL] | MIC [7] [µg/mL] | MIC [8] [µg/mL] | MIC [9] [µg/mL] | MNEC [10] [µg/mL] | MIC [11] [µg/mL]
1 | O=c1cc2n(C3CC3)c3cc(N4CCNCC4)c(F)cc3n2c(=O)[nH]1 | 8 (≈ 23.3 µM) | 2 (≈ 5.82 µM) | > 32 | 32 (≈ 93.2 µM) | 0.5 (≈ 1.46 µM) | 8 (≈ 23.3 µM) | > 32 | 8 (≈ 23.3 µM) | 16 (≈ 46.6 µM) | 0.2 | 
2 | O=c1cc2n(C3CC3)c3cc(N4CCNCC4)c(F)cc3n2c(=O)n1O | 1 (≈ 2.78 µM) | < 0.25 | > 64 | 2 (≈ 5.57 µM) | < 0.25 | 4 (≈ 11.1 µM) | 8 (≈ 22.3 µM) | 2 (≈ 5.57 µM) | 1 (≈ 2.78 µM) | 1 | > 64
3 | CCn1c2cc(N3CCN(C)CC3)c(F)cc2n2c(=O)[nH]c(=O)cc12 | 16 (≈ 46.3 µM) | 16 (≈ 46.3 µM) | > 32 | > 32 | 2 (≈ 5.79 µM) | 16 (≈ 46.3 µM) | > 32 | 32 (≈ 92.7 µM) | > 32 | 2 | 
4 | CCn1c2cc(N3CCNCC3)c(F)cc2n2c(=O)[nH]c(=O)cc12 | 64 (≈ 193 µM) | 16 (≈ 48.3 µM) | > 64 | > 64 | 8 (≈ 24.1 µM) | 64 (≈ 193 µM) | > 64 | > 64 | > 64 | 1 | 
5 | CN1CCN(c2cc3c(cc2F)n2c(=O)n(O)c(=O)cc2n3C2CC2)CC1 | 0.12 (≈ 0.321 µM) | < 0.03 | 4 (≈ 10.7 µM) | 2 (≈ 5.36 µM) | < 0.03 | 2 (≈ 5.36 µM) | 32 (≈ 85.7 µM) | 0.12 (≈ 0.321 µM) | 0.25 (≈ 0.67 µM) | 1 | 32 (≈ 85.7 µM)
6 | CCn1c2cc(N3CCNCC3)c(F)cc2n2c(=O)n(O)c(=O)cc12 | 8 (≈ 23 µM) | 8 (≈ 23 µM) | > 64 | 4 (≈ 11.5 µM) | 8 (≈ 23 µM) | 32 (≈ 92.1 µM) | 32 (≈ 92.1 µM) | 32 (≈ 92.1 µM) | 16 (≈ 46.1 µM) | 1 | > 64
7 | CN1CCN(c2c(F)cc3c(=O)c(C(=O)O)cn(CCF)c3c2F)CC1 [FLEROXACIN] | 0.12 (≈ 0.325 µM) | 0.12 (≈ 0.325 µM) | 2 (≈ 5.42 µM) | 0.5 (≈ 1.35 µM) | 0.06 (≈ 0.162 µM) | 0.5 (≈ 1.35 µM) | 16 (≈ 43.3 µM) | 0.06 (≈ 0.162 µM) | 0.12 (≈ 0.325 µM) |  | 32 (≈ 86.6 µM)
8 | CN1CCN(c2cc3c(cc2F)n2c(=O)[nH]c(=O)cc2n3C2CC2)CC1 | 4 (≈ 11.2 µM) | 2 (≈ 5.6 µM) | 16 (≈ 44.8 µM) | 32 (≈ 89.5 µM) | 0.25 (≈ 0.7 µM) | 4 (≈ 11.2 µM) | > 32 | 2 (≈ 5.6 µM) | 8 (≈ 22.4 µM) | 1 | > 32
9 | Nn1c(=O)cc2n(C3CC3)c3cc(N4CCNCC4)c(F)cc3n2c1=O | 2 (≈ 5.58 µM) | 1 (≈ 2.79 µM) | 64 (≈ 179 µM) | 8 (≈ 22.3 µM) | 0.25 (≈ 0.698 µM) | 4 (≈ 11.2 µM) | > 64 | 2 (≈ 5.58 µM) | 4 (≈ 11.2 µM) | 0.2 | > 64
10 | CCn1c2cc(N3CCN(C)CC3)c(F)cc2n2c(=O)nc(N)cc12 | > 32 | > 32 | > 32 | > 32 | > 32 | > 32 | > 32 | > 32 | > 32 | > 10 | > 32
11 | CN(C)n1c(=O)cc2n(C3CC3)c3cc(N4CCNCC4)c(F)cc3n2c1=O | 32 (≈ 82.8 µM) | 8 (≈ 20.7 µM) | 16 (≈ 41.4 µM) | 64 (≈ 166 µM) | 1 (≈ 2.59 µM) | 4 (≈ 10.4 µM) | > 128 | 32 (≈ 82.8 µM) | 32 (≈ 82.8 µM) | 0.5 | > 128
12 | CCn1c2cc(N3CCN(C)CC3)c(F)cc2n2c(=O)n(O)c(=O)cc12 | 2 (≈ 5.53 µM) | 2 (≈ 5.53 µM) | 16 (≈ 44.3 µM) | 2 (≈ 5.53 µM) | 1 (≈ 2.77 µM) | 8 (≈ 22.1 µM) | 16 (≈ 44.3 µM) | 4 (≈ 11.1 µM) | 4 (≈ 11.1 µM) | 1 | 16 (≈ 44.3 µM)
13 | CCn1c2cc(N3CCNCC3)c(F)cc2c2c(N)ncnc21 | > 128 | 64 (≈ 204 µM) | > 128 | > 128 | 16 (≈ 50.9 µM) |  |  | > 128 | > 128 | 5 | > 128
14 | CCn1cc(C(=O)O)c(=O)c2cc(F)c(N3CCNCC3)cc21 [NORFLOXACIN] | 0.25 (≈ 0.783 µM) | 0.12 (≈ 0.376 µM) | 4 (≈ 12.5 µM) | 1 (≈ 3.13 µM) | 0.12 (≈ 0.376 µM) | 1 (≈ 3.13 µM) | 32 (≈ 100 µM) | 0.12 (≈ 0.376 µM) | 0.25 (≈ 0.783 µM) |  | > 64
15 | CNn1c(=O)cc2n(C3CC3)c3cc(N4CCNCC4)c(F)cc3n2c1=O | 4 (≈ 10.7 µM) | 1 (≈ 2.69 µM) | 16 (≈ 43 µM) | 32 (≈ 85.9 µM) | 0.5 (≈ 1.34 µM) | 8 (≈ 21.5 µM) | 128 (≈ 344 µM) | 8 (≈ 21.5 µM) | 8 (≈ 21.5 µM) | 0.1 | 128 (≈ 344 µM)

From ChEMBL document CHEMBL1126288, “Pyrimido[1,6-a]benzimidazoles: a new class of DNA gyrase inhibitors” (1992)
